Results from different studies.
Each line is one published result; the experiments were not run side by side.
Rock2: Rho-associated protein kinase 2 (Rock2, Rattus norvegicus, UniProt Q62868)
PTGS2: Prostaglandin G/H synthase 2 (PTGS2, Homo sapiens, UniProt P35354)
CHRM3: Muscarinic acetylcholine receptor M3 (CHRM3, Homo sapiens, UniProt P20309)

Structure (SMILES)	target	test	system	conditions	inhibition
COc1cc2c(cc1OC)CN(C(C)CCc1ccc(O)cc1)CC2 (centres unmarked)	Sigma non-opioid intracellular receptor 1 (SIGMAR1, Cavia porcellus, UniProt Q60492)	ligand displacement, radioligand		0.1 µM	34%
CC/C(=N\NC(=O)NCc1cccc(O)c1)c1ccc(O)c(C)c1O	NPM/ALK (Nucleophosmin/ALK tyrosine kinase receptor) (NPM1/ALK, Homo sapiens, UniProt P06748+Q9UM73)	enzyme activity, inhibitor		0.1 µM	-0.4%
CNC(=O)c1cc(Oc2ccc(NC(=O)Nc3ccc(Cl)c(C(F)(F)F)c3)cc2)ccn1	Rock2	enzyme activity, inhibitor		0.3 µM	17%
Nc1ncnc2c1ncn2[C@@H]1O[C@H](CSCCNC(=O)NCc2ccccc2)[C@@H](O)[C@H]1O	Protein arginine N-methyltransferase 7 (PRMT7, Homo sapiens, UniProt Q9NVM4)	enzyme activity, inhibitor, radiometric		10 µM	> 75%
COc1ccc(-c2cc(=O)c3c(O)cc(O[C@@H]4O[C@H](CO)[C@@H](O)[C@H](O)[C@H]4O)cc3o2)cc1O	PTGS2	enzyme activity, inhibitor		0.24 µg/mL	39.7%
O=C1N=C(N2CCCCN2)S/C1=C\c1ccc(F)cc1O	5-hydroxytryptamine receptor 1B (Htr1b, Rattus norvegicus, UniProt P28564)	ligand displacement, radioligand		10 µM	< 10%
COc1cc([C@H]2OC[C@H]3[C@@H]2CO[C@@H]3c2cc(OC)c(O)c(OC)c2)cc(OC)c1O	PTGS2	enzyme activity, inhibitor		0.98 µg/mL	49.3%
Cc1ccc(Nc2nccc(N(C)c3ccc4c(C)n(C)nc4c3)n2)cc1S(N)(=O)=O	Rock2	enzyme activity, inhibitor		10 µM	29%
CCN1CCN(Cc2ccc(NC(=O)c3ccc(C)c(Oc4ccnc5[nH]ccc45)c3)cc2C(F)(F)F)CC1	Scaffold protein ILK (ILK, Homo sapiens, UniProt Q13418)	target engagement in cells, inhibitor, chemoproteomics	Huh-7	1 µM	-36.8%
CN(C)C1CCN(CC#Cc2nn(C3CCCC3)c3nc(NCc4ccccc4)ncc23)C1 (centres unmarked)	Ribosomal protein S6 kinase beta-1 (RPS6KB1, Homo sapiens, UniProt P23443)	enzyme activity, inhibitor, FRET		1 µM	4%
COc1cc(-c2cc(=O)c3c(O)cc(O)cc3o2)ccc1O	PTGS2	enzyme activity, inhibitor		7.81 µg/mL	58.6%
Oc1ccc2ccccc2n1	Serum paraoxonase/arylesterase 1 (PON1, Homo sapiens, UniProt P27169)	enzyme activity, inhibitor		20 µM	84%
COc1cc(NC(C)=O)c(Cl)cc1C(=O)Nc1nccs1	CHRM3	cell-free assay		10 µM	-22.1%
C=C[C@@]1(C)C=C2CC[C@@H]3[C@](C)(CCC[C@@]3(C)C(=O)O)[C@H]2CC1	PTGS2	enzyme activity, inhibitor		0.98 µg/mL	15.2%
CCN(Cc1ccccc1C(F)(F)F)C(=O)C1CCN(S(=O)(=O)c2ccc3[nH]ncc3c2)CC1	Neuropeptide Y receptor type 2 (NPY2R, Homo sapiens, UniProt P49146)	ligand displacement, radioligand		10 µM	3%
O=C(c1ccc(Cl)cc1)N(Cc1ccccc1)C1CCCCC1	CHRM3	cell-free assay		10 µM	-7.8%
COC(=O)c1ccc(O)cc1	PTGS2	enzyme activity, inhibitor		15.63 µg/mL	53.2%
